Calls of active or inactive are those of the source. The calls are words filed in the database; no cut-off is given here.
How the values were obtained:
PANC-1 [1] = test: Induction of morphological changes in human PANC1 cells assessed as disintegration of cell organelles at 5 uM after 24 hrs by ethidium bromide/acridine orange staining based microscopic analysis; type: functional
Summary of the method: (§1)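 PANC-1 cells seeded at 1 × 10^6 per well and attached 24 h. After two PBS washes, treated in NDM with vehicle or 5 μM compound for 24 h. EB/AO dye mix (100 μg mL−1 each in PBS) added for 5 min. Imaged by phase contrast and red/green fluorescence at 20× objective.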

PANC-1 [2] = test: Induction of morphological changes in human PANC1 cells assessed as cell membrane rupture at 5 uM after 24 hrs by ethidium bromide/acridine orange staining based microscopic analysis; type: functional; summary of the method: as §1
PANC-1 [3] = test: Antiausteritic activity against human PANC1 cells in nutrient-deprived medium measured after 24 hrs by WST8 assay; type: functional
Summary of the method: (§2)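 PANC-1 cells seeded at 1.5 × 10^4/well, attached 24 h in DMEM at 37 °C, 5% CO2. After two PBS washes, exposed to serially diluted samples in nutrient-rich DMEM or nutrient-deprived medium (pH 7.4) for 24 h. Then WST-8 (10% in DMEM) for 3 h, A450 read. Viability is relative to control and blank wells. PC50 is the concentration killing 50% of cells preferentially in NDM.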

PANC-1 [4] = test: Inhibition of colony formation in human PANC1 cells pretreated for 24 hrs followed by compound washout measured after 10 days by crystal violet staining based assay; type: functional, cell-based
Summary of the method: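 PANC-1 cells plated at 500/well in DMEM and attached 24 h at 37 °C, 5% CO2. Exposed 24 h to compound (1.25 and 2.5 μM) in DMEM or to DMEM alone. Washed with PBS, then grown 10 d in fresh DMEM. Fixed with 4% formaldehyde and stained with crystal violet for 10 min. Colony area quantified; three independent experiments.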

HeLa = test: Cytotoxicity against human HeLa cells assessed as reduction in cell viability after 72 hrs by CCK8 assay; type: functional, cell-based
Summary of the method: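 HeLa cells (DMEM, 10% FBS) plated at 2 × 10^3/well and attached 24 h at 37 °C, 5% CO2. After a PBS wash, serially diluted samples in DMEM were added for 72 h, with paclitaxel as positive control. Cells were washed, given 10% WST-8 (CCK-8) in DMEM for 3 h, and A450 was read. Viability was taken from three-well means, corrected against blank and control.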

Trypanosoma cruzi = test: Antitrypanosomal activity against Trypanosoma cruzi trypomastigote forms infected in rat L6 cells after 96 hrs by CPRG/Nonidet substrate based photometric method; type: functional, organism-based
[5] = Selectivity index, ratio of IC50 for rat L6 cells to IC50 for Plasmodium falciparum NF54; type: toxicity
Leishmania donovani = test: Antileishmanial activity against Leishmania donovani amastigote forms after 72 hrs by alamar blue staining based fluorescence assay; type: functional, organism-based
[6] = tested on: Trypanosoma brucei rhodesiense; test: Antitrypanosomal activity against Trypanosoma brucei rhodesiense bloodstream forms after 72 hrs by alamar blue staining based fluorescence assay; type: functional, organism-based
Plasmodium falciparum = test: Antiplasmodial activity against Plasmodium falciparum NF54 assessed as reduction in [3H]hypoxanthine incorporation pretreated for 48 hrs followed by [3H]hypoxanthine addition measured after 24 hrs by liquid scintillation counting method; type: functional, organism-based
L6 = test: Cytotoxicity against rat L6 cells after 72 hrs by alamar blue staining based fluorescence assay; type: cell-based
PANC-1 [7] = test: Cytotoxicity against human PANC1 cells in DMEM measured after 24 hrs by WST8 assay; type: cell-based; conditions: panc-1, 24 h; summary of the method: as §2

Row | IC50 (Plasmodium falciparum) | SMILES | Activity (PANC-1 [1]) | Activity (PANC-1 [2]) | Activity (PANC-1 [3]) | inhibition (PANC-1 [4]) | Activity (HeLa) | PC50 (PANC-1 [3]) | Ratio IC50 [5] | also measured
1 | – | COc1cc(C)c(-c2ccc3c(c2O)[C@@H](C)N[C@H](C)C3)c2ccc(-c3c(C)c(-c4ccc5c(c4O)[C@@H](C)N[C@H](C)C5)c4cccc(OC)c4c3O)c(O)c12 (atropisomer, axis not shown) [listing 1 of 2 here] | Active | Active | Dose-dependent effect | Dose-dependent effect | Dose-dependent effect | – | – | –
2 | – | COc1cc(C[C@H]2C(=O)OC[C@@H]2Cc2ccc(OC)c(OC)c2)ccc1O [ARCTIGENIN] | – | – | – | – | – | 0.83 µM | – | –
3 | 0.102 µM | COc1cc(C)c(-c2ccc3c(c2O)[C@@H](C)N[C@H](C)C3)c2ccc(-c3c(C)c(-c4ccc5c(c4O)[C@@H](C)N[C@H](C)C5)c4cccc(OC)c4c3O)c(O)c12 (single isomer, unassigned; atropisomer 2) [listing 1 of 2 here] | – | – | – | – | – | 0.87 µM | 52.3 | IC50 (Trypanosoma cruzi; Trypanosoma cruzi, L6, 96 h): 21.9 µM; IC50 (Leishmania donovani): 55.8 µM; IC50 [6]: 1.03 µM; IC50 (L6; l6): 5.33 µM; IC50 (HeLa; hela): 0.68 µM
4 | 0.043 µM | COc1cc(C)c(-c2ccc3c(c2O)[C@@H](C)N[C@H](C)C3)c2ccc(-c3c(C)c(-c4ccc5c(c4O)[C@@H](C)N[C@H](C)C5)c4cccc(OC)c4c3O)c(O)c12 (atropisomer, axis not shown) [listing 2 of 2 here] | – | – | – | – | – | 2.24 µM | 160 | IC50 (Trypanosoma cruzi; l6): 23.8 µM; IC50 (Leishmania donovani; Leishmania donovani, 72 h): 89.7 µM; IC50 ([6]; Trypanosoma brucei, 72 h): 0.732 µM; IC50 (L6; Rattus norvegicus, L6, 72 h): 6.85 µM; Activity (PANC-1 [7]): Non-Toxic; IC50 (HeLa; Homo sapiens, HeLa, 72 h): 1.08 µM
5 | – | COc1cc(C)c(-c2ccc3c(c2O)[C@@H](C)N[C@H](C)C3)c2ccc(-c3c(C)c(-c4ccc5c(c4O)[C@@H](C)N[C@H](C)C5)c4cccc(OC)c4c3O)c(O)c12 (single isomer, unassigned; atropisomer 2) [listing 2 of 2 here] | Active | Active | Dose-dependent effect | Dose-dependent effect | Dose-dependent effect | – | – | –
